In ChEMBL document CHEMBL5724801, “EUbOPEN Chemogenomics Library - Multiplex” (2024):
Several values for one entry are separate records, joined by “and”; a condition that tells them apart may be missing. Equal entries are not always repeated.

Tested on: HEK-293T
Experiment: Multiplex assay against HEK293T
Type: toxicity, cell-based
Conditions: human
How it was run: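 Cells stained live at seeding with Hoechst33342, BioTracker Green Microtubule Cytoskeleton Dye, MitoTracker Red and Annexin V Alexa Fluor 680 were imaged on a CQ1 microscope at 37°C and 5% CO2 after compound addition. Their classification by CellPathfinder machine-learning gating ran from Hoechst high-intensity objects versus normal cells, to healthy, pyknosed or fragmented nuclei among normal cells, to mitotic or apoptotic among pyknosed cells. Tubulin, mitochondrial-mass and membrane-permeability phenotypes are per cents of healthy-nucleus cells.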

[1] = 12 h, 1 µM, compound concentration 1 uM
[2] = 12 h, 10 µM, compound concentration 10 uM
[3] = 24 h, 1 µM, compound concentration 1 uM
[4] = 24 h, 10 µM, compound concentration 10 uM
[5] = 48 h, 1 µM, compound concentration 1 uM
[6] = 48 h, 10 µM, compound concentration 10 uM

With `Cc1cc(=O)n(C)c2cc(N3C(=O)CC[C@H](NS(=O)(=O)CC(C)C)[C@H]3c3ccc(Cl)cc3)ccc12` the “Population Apoptotic (%)” value [1] was 43% and 63%, the “Population Fragmented Nuclei (%)” value [1] was 7% and 6% and the “Population Healthy Nuclei (%)” value [1] was 83% and 78%. The “Population Hoechst High Intensity Objects (%)” value [1] was 8% and 6%, the “Population Membrane Permeable-Phenotype (%)” value [1] was 0% and the “Population Mitochondria Different-Phenotype (%)” value [1] was 41% and 53%. For the same molecule, the “Population Mitotic Cells (%)” value [1] was 56% and 36%, the “Population Normal (%)” value [1] was 91% and 93% and the “Population Pyknosed Nuclei (%)” value [1] was 8% and 14%. The “Population Tubulin-Different-Phenotype (%)” value [1] was 32% and 14%, the “Total Cell Count” value [1] was 454 and 265 and the “Population Apoptotic (%)” value [2] was 47% and 50%. The “Population Fragmented Nuclei (%)” value [2] was 4% and 6%, the “Population Healthy Nuclei (%)” value [2] was 70% and 66% and the “Population Hoechst High Intensity Objects (%)” value [2] was 11% and 16%. For the same molecule, the “Population Membrane Permeable-Phenotype (%)” value [2] was 0%, the “Population Mitochondria Different-Phenotype (%)” value [2] was 75% and 86% and the “Population Mitotic Cells (%)” value [2] was 52% and 49%. The “Population Normal (%)” value [2] was 88% and 83%, the “Population Pyknosed Nuclei (%)” value [2] was 24% and 27% and the “Population Tubulin-Different-Phenotype (%)” value [2] was 81% and 66%. The “Total Cell Count” value [2] was 368 and 331, the “Population Apoptotic (%)” value [3] was 33% and 36% and the “Population Fragmented Nuclei (%)” value [3] was 9% and 4%. The “Population Healthy Nuclei (%)” value [3] was 81% and 82%, the “Population Hoechst High Intensity Objects (%)” value [3] was 4% and 5% and the “Population Membrane Permeable-Phenotype (%)” value [3] was 0% and 1%. The “Population Mitochondria Different-Phenotype (%)” value [3] was 25% and 42%, the “Population Mitotic Cells (%)” value [3] was 66% and 63% and the “Population Normal (%)” value [3] was 95% and 94%. For the same molecule, the “Population Pyknosed Nuclei (%)” value [3] was 9% and 13%, the “Population Tubulin-Different-Phenotype (%)” value [3] was 19% and 17% and the “Total Cell Count” value [3] was 646 and 327. The “Population Apoptotic (%)” value [4] was 34% and 76%, the “Population Fragmented Nuclei (%)” value [4] was 7% and 8% and the “Population Healthy Nuclei (%)” value [4] was 72% and 67%. For the same molecule, the “Population Hoechst High Intensity Objects (%)” value [4] was 9% and 22%, the “Population Membrane Permeable-Phenotype (%)” value [4] was 0% and the “Population Mitochondria Different-Phenotype (%)” value [4] was 67% and 85%. The “Population Mitotic Cells (%)” value [4] was 65% and 23%, the “Population Normal (%)” value [4] was 90% and 77% and the “Population Pyknosed Nuclei (%)” value [4] was 19% and 23%. For the same molecule, the “Population Tubulin-Different-Phenotype (%)” value [4] was 67% and 71%, the “Total Cell Count” value [4] was 419 and 328 and the “Population Apoptotic (%)” value [5] was 25% and 31%. For the same molecule, the “Population Fragmented Nuclei (%)” value [5] was 14% and 11%, the “Population Healthy Nuclei (%)” value [5] was 78% and 79% and the “Population Hoechst High Intensity Objects (%)” value [5] was 3% and 7%. For the same molecule, the “Population Membrane Permeable-Phenotype (%)” value [5] was 0%, the “Population Mitochondria Different-Phenotype (%)” value [5] was 17% and 20% and the “Population Mitotic Cells (%)” value [5] was 74% and 68%. For the same molecule, the “Population Normal (%)” value [5] was 96% and 92%, the “Population Pyknosed Nuclei (%)” value [5] was 6% and 9% and the “Population Tubulin-Different-Phenotype (%)” value [5] was 15% and 17%. For the same molecule, the “Total Cell Count” value [5] was 985 and 454, the “Population Apoptotic (%)” value [6] was 56% and 66% and the “Population Fragmented Nuclei (%)” value [6] was 12%. For the same molecule, the “Population Healthy Nuclei (%)” value [6] was 77% and 67%, the “Population Hoechst High Intensity Objects (%)” value [6] was 10% and 19% and the “Population Membrane Permeable-Phenotype (%)” value [6] was 1% and 0%. For the same molecule, the “Population Mitochondria Different-Phenotype (%)” value [6] was 67% and 76%, the “Population Mitotic Cells (%)” value [6] was 43% and 33% and the “Population Normal (%)” value [6] was 89% and 80%. The “Population Pyknosed Nuclei (%)” value [6] was 10% and 19%, the “Population Tubulin-Different-Phenotype (%)” value [6] was 58% and 56% and the “Total Cell Count” value [6] was 548 and 371.
